The record followed here is PubChem BioAssay.

Active and inactive are the calls of the source.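 The calls were made as follows, unless noted: active = inhibition above 20% together with a positive visual image hit; inconclusive = visual image hit but inhibition not above 20%; inactive = no visual image hit.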

Test [1] in a line: inhibitors of TNFa-induced NFkB p65 translocation, primary screen, imaging, HUVEC, MLSMR starter and 10KST1 sets (AID 438).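 Also: compound added about 3h40 before a 20 min TNFalpha stimulation.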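 As to inhibition: signal is the nuclear over cytoplasmic p65 intensity ratio per well.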 The note with it: HUVEC TNFa-induced p65 nuclear translocation; cell count: measured here: nuclei count (cytotoxicity indicator), at 2.08 µM; inhibition: at 2 µM, stronger effect = higher value, 0% TNFa-plus-vehicle, 100% no-TNFa wells.
A short description of test [2]: endothelial E-selectin expression blockers – imaging, HUVEC, immunofluorescence, MLSMR starter and 10KST1 sets, primary screen (AID 487;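 active = visually confirmed hit in the image check and inhibition above 20%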;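 as to inhibition: signal is fraction of cell area covered by stained E-selectin grains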;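 as to nuclei count: 100% = median nuclei count of all wells on the same plate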). The note with it: HUVEC TNFalpha-induced E-selectin immunofluorescence imaging, at 2 µM; inhibition: stronger effect = higher value; nuclei count: measured here: cell number, toxicity.
Test [3] is described as follows: Primary imaging screen for DUSP6 inhibitors that restore phospho-Erk in transfected HeLa cells, chemical complementation (AID 609;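 active = compounds giving at least 50% inhibition in the cell-based MKP-3 phosphatase rescue imaging test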;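 as to inhibition: phospho-Erk level distribution per well compared with pooled transfected vehicle control wells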). The note with it: HeLa MKP-3 transfected, phospho-Erk imaging KS statistic, at 10 µM, cells stimulated with TPA for 15 min.
For test [4], the target named is Dual specificity protein phosphatase 6 (Homo sapiens) (UniProt Q16828). The description is as above. The note with it: HeLa MKP-3 transfected, phospho-Erk imaging KS statistic; at 10 µM; stronger effect = higher value; cells stimulated with TPA for 15 min.
Chain of Dual specificity protein phosphatase 6 (Homo sapiens) (Q16828 whole entry, looked up): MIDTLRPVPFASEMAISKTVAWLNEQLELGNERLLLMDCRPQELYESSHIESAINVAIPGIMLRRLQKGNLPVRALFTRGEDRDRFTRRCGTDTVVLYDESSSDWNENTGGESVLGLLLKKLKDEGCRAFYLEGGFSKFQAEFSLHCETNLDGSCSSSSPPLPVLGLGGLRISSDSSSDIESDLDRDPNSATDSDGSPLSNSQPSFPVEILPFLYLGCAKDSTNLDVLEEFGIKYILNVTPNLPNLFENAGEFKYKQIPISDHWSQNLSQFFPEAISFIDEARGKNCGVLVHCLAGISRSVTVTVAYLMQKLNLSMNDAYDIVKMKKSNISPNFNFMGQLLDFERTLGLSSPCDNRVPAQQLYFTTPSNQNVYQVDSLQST
Test [5] addresses Voltage-gated potassium channel subunit beta-2 (Rattus norvegicus) (UniProt P62483). Put plainly: inhibitors of rat Kvbeta2 reductase activity – biochemical, NADPH fluorescence, primary screen (AID 622;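 active = fluorescence slope higher than the sample average by over 3 SD, cut at about -0.22 in these data, passing the limit was not always enough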;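 also: slope of raw intensity against log time taken from 70 to 1610 s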). The conditions noted are these: recombinant KvBeta, 4-cyanobenzaldehyde reduction, at 10 µM, stronger effect = higher value.
For test [6] the target is unchanged. Kind of test: enhancers of rat Kvbeta2 NADPH turnover – biochemical, NADPH fluorescence, primary screen (AID 623;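 active = NADPH fluorescence slope more negative than the mean of all samples by about 3 SD, 99.7% confidence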;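 also: fluorescence intensity change per second fitted from 20 to 320 s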). The conditions noted are these: Recombinant KvBeta, NADPH fluorescence decrease slope, 10 min; at 10 µM; stronger effect = lower value.
In test [7] the target is Alpha-2C adrenergic receptor (Homo sapiens) (UniProt P18825). Put plainly: compounds altering alpha2C-coupled GIRK flux – cell-based, HEK293 alpha2C/GIRK1/2, thallium flux, primary screen (AID 624;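 active = fluorescence slope after compound addition differing from the mean of all screened samples at 99.7% confidence, in either direction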;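 also: slope of fluorescence ratio to pre-addition baseline per second over 15 to 24 s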). The conditions noted are these: thallium flux BTC fluorescence, at 10 µM, actives lie on both sides.
Chain of Alpha-2C adrenergic receptor (Homo sapiens) (P18825 whole entry, looked up): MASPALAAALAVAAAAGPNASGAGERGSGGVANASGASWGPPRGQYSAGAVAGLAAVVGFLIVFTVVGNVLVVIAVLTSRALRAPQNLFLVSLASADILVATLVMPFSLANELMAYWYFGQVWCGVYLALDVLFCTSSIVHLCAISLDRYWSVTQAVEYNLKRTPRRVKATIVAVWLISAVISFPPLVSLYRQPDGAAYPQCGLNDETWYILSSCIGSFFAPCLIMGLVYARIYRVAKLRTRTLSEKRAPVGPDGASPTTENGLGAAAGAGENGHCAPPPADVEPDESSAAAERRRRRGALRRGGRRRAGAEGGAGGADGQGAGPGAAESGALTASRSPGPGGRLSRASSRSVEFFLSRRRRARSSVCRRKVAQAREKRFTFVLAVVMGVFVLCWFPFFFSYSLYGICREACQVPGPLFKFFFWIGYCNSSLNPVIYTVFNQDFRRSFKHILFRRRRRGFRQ
The nature of test [8]: inhibitors of larval lipid processing in zebrafish, primary screen, whole organism, PED6 fluorescence, gall bladder and intestine (AID 686;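 active = a full or partial loss of lipid-probe fluorescence in the fish gall bladder, intestine or both, judged by eye; inactive = no fluorescence loss, or compound toxic to the fish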;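 also: larvae 5 to 7 days old with five fish per well; signal comes from phospholipase A2 cleavage of quenched PED6 carried via bile; overnight exposure to compound and PED6 before scoring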). The conditions noted are these: Zebrafish larvae PED6 lipid processing, fluorescence scoring; screened at 20 µM (by protocol). In outline:
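Doses: 20 µM single dose. Test system: live zebrafish larvae aged 5-7 days, whole organism. Quantity: five larvae per well. Measured by: By-eye fluorescence microscopy. Reagent: ingested quenched lipid PED6 at 100 nM. Read-out: visual per-well fluorescence inhibition score. Times: overnight exposure of larvae to compound plus PED6.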

Test [9] can be described thus: loss of swimming-algae plug formation – whole organism, Chlamydomonas reinhardtii, WT vs cilia-less mutant, absorbance, 96-well, primary screen (AID 463189;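 active = inhibition at or above 50% relative to wild type and mutant plate controls; inactive = inhibition below 50%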;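 also: 0% = wild type cc124 cells in DMSO and 100% = ciliumless bld1 mutant cells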). The conditions noted are these: Chlamydomonas reinhardtii gravitaxis, OD600 absorbance, 2 days; at 10 µM; stronger effect = higher value.
Where [10] appears, read: measured here: cell density z-score.
Setting [11] is: measured here: nuclear c-Myc green intensity z-score.
The mark [12] stands for this setting: measured here: nuclear pErk red intensity z-score, stronger effect = higher value.

Chain of Voltage-gated potassium channel subunit beta-2 (Rattus norvegicus) (P62483 whole entry, looked up): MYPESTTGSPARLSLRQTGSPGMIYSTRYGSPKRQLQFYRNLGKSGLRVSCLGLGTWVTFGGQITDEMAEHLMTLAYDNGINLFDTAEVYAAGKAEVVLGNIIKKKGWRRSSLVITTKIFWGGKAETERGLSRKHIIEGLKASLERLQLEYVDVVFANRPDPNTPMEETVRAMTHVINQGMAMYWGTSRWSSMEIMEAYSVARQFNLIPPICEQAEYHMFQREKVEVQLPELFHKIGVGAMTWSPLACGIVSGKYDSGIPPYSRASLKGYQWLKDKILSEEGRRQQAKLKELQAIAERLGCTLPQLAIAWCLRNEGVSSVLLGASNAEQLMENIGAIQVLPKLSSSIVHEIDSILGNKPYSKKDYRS

The inhibition is the drop in the measured response relative to a control, in per cent. In the case of `CC(=O)c1c(C(C)=O)c(C)n(NC(=O)c2ccncc2)c1C`, in [1], the cell count was 557. Further, the inhibition was 1.2% (inactive) in [1], -2.4% (inactive) in [2], 5.26% (inactive) in [4] and 8.61% (inactive) in test [9]. Moreover, the nuclei count in [2] was determined as 133%. The z-score in test [3] (setting [10]) is 1.16; in test [3] (setting [11]), -1.48; in [3] (setting [12]), 0.477. Further, in test [5], the fluorescence slope was -0.305 (inactive). In addition, the NADPH fluorescence slope in test [6] was 7.7e-06 (inactive). Also, in test [7], the slope is 0.00487 (inactive). Moreover, the outcome in [8] was inactive.
On to `CC(C)c1cc(NCCCN2CCOCC2)n2c(nc3ccccc32)c1C#N`, for which, in [1], the cell count came out at 548. In addition, the inhibition was -21.3% (inactive) in test [1], -6.2% (inactive) in test [2], 6.51% (inactive) in test [4] and 5.12% (inactive) in [9]. In test [2], this molecule gave a nuclei count of 155%. Besides, the z-score in [3] (setting [10]) is 1.24; in test [3] (setting [11]), -0.267; in test [3] (setting [12]), -1.5. For the same molecule, the fluorescence slope in [5] is -0.342 (inactive). Also, the NADPH fluorescence slope in test [6] was -1.7e-06 (inactive). In addition, the slope in [7] is 0.00382 (inactive). Also, in test [8], the outcome was inactive.
For the molecule `Cc1nc(Nc2ncc3c(n2)CCCC3=O)nc2ccccc12`, the cell count in test [1] stood at 372. Moreover, the inhibition in test [1] was 3.8% (inactive); in test [2], 26.2% (inactive); in test [4], 9.42% (inactive); in [9], 22.8% (inactive). In [2], this molecule showed a nuclei count of 122%. Further, the z-score in test [3] (setting [10]) is 0.317; in test [3] (setting [11]), -0.989; in [3] (setting [12]) it was 1.03. For the same molecule, the fluorescence slope in test [5] was -0.403 (inactive). Besides, the NADPH fluorescence slope in test [6] is -0.000152 (inactive). In addition, the slope in [7] is 0.00649 (inactive). Also, in test [8], the call was inactive.
As for `CCOC(=O)c1n[nH]c2ccccc12`, the cell count in test [1] stood at 354. For the same molecule, the inhibition is -6.3% (inactive) in [1], -168% (inactive) in [2], 6.04% (inactive) in test [4] and -13% (inactive) in test [9]. The molecule also had a nuclei count in test [2] of 110%. For the same molecule, the figures for the z-score in test [3] (setting [10]), in test [3] (setting [11]) and in test [3] (setting [12]) were 0.791, -0.274 and -1.01, respectively. Also, the fluorescence slope in test [5] is -0.399 (inactive). Also, the NADPH fluorescence slope in test [6] was 1.6e-05 (inactive). Moreover, the slope in [7] was 0.00468 (inactive). Further, the call in test [8] was inactive.
For `CSc1nc(C)cc(OCCNS(=O)(=O)c2cc(C)ccc2C)n1`, in test [1], the cell count was found to be 384. The inhibition in test [1] is -16% (inactive); in test [2], -21.6% (inactive); in test [4] it was 12.3% (inactive); in test [9] it was 117% (active). The molecule further yielded a nuclei count in test [2] of 141%. The z-score in test [3] (setting [10]) was 0.846; in test [3] (setting [11]), -0.567; in test [3] (setting [12]) it was -1.02. The fluorescence slope in [5] is -0.414 (inactive). Further, the NADPH fluorescence slope in [6] is -8.3e-05 (inactive). Further, in test [7], the slope was 0.00593 (inactive). For the same molecule, the call in test [8] was inactive.
Turning to `COC(=O)c1ccccc1N1C(=O)[C@@H]2C(c3ccc(Br)cc3)=NO[C@@H]2C1=O`, in [1], the cell count was determined as 269. In addition, the inhibition was -12.6% (inactive) in [1], 0.3% (inactive) in [2], 1.75% (inactive) in test [4] and -19.6% (inactive) in test [9]. This molecule displayed a nuclei count in test [2] of 89.9%. In addition, the z-score in test [3] (setting [10]) is -0.914; in test [3] (setting [11]), 2.06; in test [3] (setting [12]) it was -1.22. The fluorescence slope in [5] was -0.458 (inactive). Besides, the NADPH fluorescence slope in [6] is -7.9e-05 (inactive). The slope in test [7] was 0.00516 (inactive). In test [8], the result was inactive.
Regarding `CC1(C)Cc2c(oc3ncn4ncnc4c23)CO1`, the cell count in test [1] was 587. For the same molecule, the inhibition in [1] is -8.9% (inactive); in test [2] it was -143% (inactive); in test [4], 13.2% (inactive); in test [9] it was 18.4% (inactive). In addition, the nuclei count in test [2] was determined as 102%. The z-score in test [3] (setting [10]) is -0.312; in [3] (setting [11]), -1.57; in [3] (setting [12]), 0.382. For the same molecule, the fluorescence slope in test [5] was -0.569 (inactive). Besides, in test [6], the NADPH fluorescence slope was -8.8e-05 (inactive). Also, in test [7], the slope was 0.00443 (inactive). Moreover, the call in test [8] was inactive.
As for `Cn1c(=O)c2c(nc(OCc3cccnc3)n2Cc2ccccc2)n(C)c1=O`, the cell count in test [1] was determined as 599. Besides, the inhibition is 8.2% (inactive) in [1], 3.5% (inactive) in test [2], -2.91% (inactive) in test [4] and -5.51% (inactive) in [9]. Further, the nuclei count in test [2] was determined as 138%. For the same molecule, the results for the z-score in test [3] (setting [10]), in test [3] (setting [11]) and in test [3] (setting [12]) were 1.08, -0.258 and 0.62, respectively. Besides, in test [5], the fluorescence slope was -0.517 (inactive). Also, the NADPH fluorescence slope in [6] was -0.000111 (inactive). In [7], the slope is 0.00473 (inactive). For the same molecule, in test [8], the result was inactive.
For `CCCCc1c(C)nn(-c2nnc3c4ccccc4n(C)c3n2)c1C`, the cell count in test [1] is 575. Besides, the inhibition is -12.6% (inactive) in [1], -37.2% (inactive) in [2], 7.73% (inactive) in [4] and 21.4% (inactive) in [9]. The molecule also had a nuclei count in test [2] of 161%. The z-score in [3] (setting [10]) is -0.575; in test [3] (setting [11]), 2.07; in test [3] (setting [12]), -0.403. For the same molecule, in test [5], the fluorescence slope was -0.48 (inactive). Also, the NADPH fluorescence slope in [6] was -5.6e-05 (inactive). Moreover, in test [7], the slope was 0.00441 (inactive). Moreover, in test [8], the call was inactive.
`CNC(=O)C1CC(=O)N(Cc2ccccc2)C(=Nc2ccc(OC)cc2)S1` (centres undefined): the cell count in [1] came out at 491. Besides, the inhibition in test [1] is -5.2% (inactive); in test [2], -228% (inactive); in test [4], -14% (inactive); in [9], 1.87% (inactive). Further, in [2], the nuclei count was 127%. Further, the z-score in [3] (setting [10]) is -1.18; in test [3] (setting [11]), -0.897; in test [3] (setting [12]), 1.34. Also, the fluorescence slope in test [5] was -0.496 (inactive). The NADPH fluorescence slope in [6] is -4.1e-05 (inactive). Besides, in test [7], the slope was 0.00456 (inactive). For the same molecule, in test [8], the call was inactive.
For the molecule `CC(C)(C)C1CCC2(CC1)C(C#N)=C(SCC(=O)Nc1ccccc1)NC(=O)C2C#N` (centres undefined), in [1], the cell count was determined as 390. Besides, the inhibition is -3.7% (inactive) in test [1], -138% (inactive) in test [2], 9.39% (inactive) in test [4] and 10.8% (inactive) in [9]. In test [2], this molecule returned a nuclei count of 85.7%. In addition, the figures for the z-score in test [3] (setting [10]), in [3] (setting [11]) and in test [3] (setting [12]) were -1.51, -1.06 and -0.683, respectively. The fluorescence slope in test [5] is -0.461 (inactive). Further, the NADPH fluorescence slope in test [6] was 9.2e-06 (inactive). For the same molecule, the slope in test [7] is 0.0063 (inactive). Besides, the outcome in test [8] is “inactive; toxic”.
Consider `CCCCOc1cccc(-c2nnc(N)s2)c1`, for which the cell count in test [1] was found to be 629. Also, the inhibition in [1] is -13.6% (inactive); in [2], 29.1% (inactive); in test [4], -13.3% (inactive); in [9], -2.21% (inactive). Besides, in [2], the nuclei count was 161%. In addition, the z-score was -0.391 in [3] (setting [10]), 0.503 in test [3] (setting [11]) and -0.82 in test [3] (setting [12]). In addition, the fluorescence slope in [5] is -0.395 (inactive). For the same molecule, the NADPH fluorescence slope in [6] is -4.2e-05 (inactive). In addition, the slope in test [7] is 0.00766 (inactive). Also, the molecule was called inactive in [8].
In the case of `N#Cc1c(N)nc(SCC(=O)NCCc2ccccc2)c(C#N)c1-c1cccs1`, the cell count in test [1] came to 441. The inhibition in test [1] was 3.4% (inactive); in test [2], 19.3% (inactive); in [4] it was 7.83% (inactive); in test [9] it was -7.92% (inactive). This molecule also registered a nuclei count in test [2] of 62.6%. The figures for the z-score in test [3] (setting [10]), in [3] (setting [11]) and in test [3] (setting [12]) were -1.05, -0.516 and 1.34, respectively. Also, in [5], the fluorescence slope was -0.418 (inactive). For the same molecule, the NADPH fluorescence slope in [6] was -1.6e-05 (inactive). In [7], the slope was 0.00734 (inactive). Besides, the result in [8] was inactive.
